Assays:
[1] = Relative lipophilicity; assay type: physicochemical; conditions: TLC, acetone/water 2:1 mobile phase
In short: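 Reversed-phase TLC on plates pre-dried 1 h at 105 °C, developed in acetone/water 2:1 (v/v); 1 µL of 3 mg/mL CHCl3 solution spotted. Rf averaged over five runs with varied spot positions; Rm = log[(1/Rf) − 1].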

Mus musculus [2] = species on record: Mus musculus; experiment: (§1) Dose which induced 50% of mice to fall from the rotarod; assay type: functional
In short: (§2)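 Male Swiss mice (20–26 g, 48–54 days old), groups of 10, pretrained on a 3 cm rotarod at 8 rpm; tested 30 min after ip dosing. Failure meant falling within 2 min. TD50 by Litchfield–Wilcoxon, at least 32 animals.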

Mus musculus [3] = species on record: Mus musculus; experiment: Anticonvulsant activity against audiogenic seizures in DBA/2 mice (value required to prevent clonic phases of seizures).; assay type: functional
In short: (§3)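 DBA/2 mice (8–12 g, 22–25 days old, either sex), groups of 10, given drug or vehicle ip (50% DMSO/50% saline, 0.1 mL/10 g) 30 min before auditory stimulation; latency and incidence of seizure phases scored. ED50 per phase by Litchfield–Wilcoxon, at least 32 animals per value.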

Mus musculus [4] = species on record: Mus musculus; experiment: Anticonvulsant activity against clonic phase of the audiogenic seizures after pretreatment with aniracetam in DBA/2 mice; assay type: functional
In short: (§4)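 DBA/2 mice (8–12 g, 22–25 days old, either sex) pretreated with aniracetam, then given the benzodiazepine ip in 50% DMSO/50% saline; sound stimulation 30 min after dosing, with clonic or tonic phase scored. ED50 by Litchfield–Wilcoxon (at least 32 animals), compared with benzodiazepine alone.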

[5] = Therapeutic index (TD50/ED50) from the clonic phase of the audiogenic seizures
In short: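 Ratio of rotarod TD50 (Swiss mice, 30 min after ip dosing) to ED50 for clonic phase of audiogenic seizures in DBA/2 mice (30 min after ip dosing). Both values from Litchfield–Wilcoxon fits, in µmol/kg.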

Mus musculus [6] = species on record: Mus musculus; experiment: Anticonvulsant activity against audiogenic seizures in DBA/2 mice (value required to prevent tonic phases of seizures).; assay type: functional; in short: as §3
Mus musculus [7] = experiment: Anticonvulsant activity against clonic seizures induced by icv injection of AMPA in DBA/2 mice; assay type: functional; conditions: central
Mus musculus [8] = species on record: Mus musculus; experiment: Anticonvulsant activity against tonic phase of the audiogenic seizures after pretreatment with aniracetam in DBA/2 mice; assay type: functional; in short: as §4
Mus musculus [9] = species on record: Mus musculus; experiment: Anticonvulsant activity against clonic phase of the audiogenic seizures after concomitant with flumazenil at 24.72 umol dose in DBA/2 mice; assay type: functional
In short: (§5)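 DBA/2 mice (8–12 g, 22–25 days old, either sex) given test drug ip in 50% DMSO/50% saline together with flumazenil at the stated dose, then auditory stimulation 30 min after dosing; clonic or tonic phase scored in groups of 10. ED50 by Litchfield–Wilcoxon, at least 32 animals per value.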

Mus musculus [10] = species on record: Mus musculus; experiment: Anticonvulsant activity against maximal electroshock (MES) seizures in swiss mice; assay type: functional
In short: (§6)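 Swiss mice dosed ip (50% DMSO/saline) 45 min before ear-clip electroshock (50 mA, 20 ms pulses, 35 Hz, 400 ms). Protection taken as abolition of tonic hindlimb extension. Four to five doses, 8–10 mice each; ED50 by Litchfield–Wilcoxon.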

[11] = as §1; assay type: ADME; conditions: mouse, in vivo; in short: as §2
Mus musculus [12] = species on record: Mus musculus; experiment: Anticonvulsant activity against tonic phase of the audiogenic seizures after concomitant with flumazenil at 8.24 umol dose in DBA/2 mice; assay type: functional; in short: as §5
Mus musculus [13] = experiment: Anticonvulsant activity against tonic seizures induced by icv injection of AMPA in DBA/2 mice; assay type: functional; conditions: central
Mus musculus [14] = species on record: Mus musculus; experiment: Anticonvulsant activity against tonic phase of the audiogenic seizures after concomitant with flumazenil at 24.72 umol dose in DBA/2 mice; assay type: functional; in short: as §5
Mus musculus [15] = species on record: Mus musculus; experiment: Anticonvulsant activity against pentylenetetrazole (PTZ)-induced seizures in swiss mice; assay type: functional
In short: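 Male Swiss mice (20–26 g, 42–48 days old) dosed ip in 50% DMSO/saline 45 min before PTZ 85 mg/kg sc (CD97); watched 30 min. Protection meant no clonic spasm lasting at least 5 s. ED50 by Litchfield–Wilcoxon.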

Mus musculus [16] = species on record: Mus musculus; experiment: Anticonvulsant activity against clonic phase of the audiogenic seizures after concomitant with flumazenil at 8.24 umol dose in DBA/2 mice; assay type: functional; in short: as §5
Mus musculus [17] = species on record: Mus musculus; experiment: Anticonvulsant activity against maximal electroshock (MES ) seizures in swiss mice; assay type: functional; in short: as §6

Row | Compound | Rm [1] | TD50 (Mus musculus [2]) | ED50 (Mus musculus [3]) | selectivity ratio [5] | ED50 (Mus musculus [6]) | other results
1 | COc1cc2c(cc1OC)C(c1ccccc1)=NN(C)C(=O)C2 | -0.003 | 154 µmol/kg |  |  |  | 
2 | COc1cc2c(cc1OC)C(c1ccccc1)=NN(C)C(=S)C2 | 0.282 | 97.1 µmol/kg | 30.6 µmol/kg | 3.17 | 24.7 µmol/kg | 
3 | COc1cc2c(cc1OC)C(c1ccc(Cl)cc1)=NN=C(S)C2 | 0.244 | 193 µmol/kg | 82.4 µmol/kg | 3.26 | 55 µmol/kg | 
4 | COc1cc2c(cc1OC)C(c1cccc(N)c1)=NN=C(S)C2 | -0.259 | 76.7 µmol/kg | 18.8 µmol/kg | 4.08 | 9.1 µmol/kg | 
5 | COc1cc2c(cc1OC)C(c1ccc(N)cc1)=NN(C)C(=S)C2 | -0.072 | 130 µmol/kg | 29.8 µmol/kg | 4.35 | 20.3 µmol/kg | 
6 | COc1cc2c(cc1OC)C(c1ccccc1)=NN=C(S)C2 | 0.014 |  | 19.7 µmol/kg | 5.02 | 15 µmol/kg | ED50 (Mus musculus [7]): 43.1 µmol/kg; ED50 (Mus musculus [8]): 69.1 µmol/kg; ED50 (Mus musculus [4]): 98 µmol/kg; ED50 (Mus musculus [9]): 19.3 µmol/kg; ED50 (Mus musculus [10]): 27.8 µmol/kg; TD50 [11]: 98.9 µmol/kg; ED50 (Mus musculus [12]): 13.6 µmol/kg; ED50 (Mus musculus [13]): 31.1 µmol/kg; ED50 (Mus musculus [14]): 12.6 µmol/kg; ED50 (Mus musculus [15]): 33.7 µmol/kg; ED50 (Mus musculus [16]): 22.4 µmol/kg
7 | COc1cc2c(cc1OC)C(c1ccc(Br)cc1)=NN=C(S)C2 | 0.269 | 73 µmol/kg | 52.1 µmol/kg | 1.4 | 33.3 µmol/kg | 
8 | COc1cc2c(cc1OC)C(c1ccc(Br)cc1)=NN(C)C(=S)C2 | 0.575 |  | 105 µmol/kg |  | 60.4 µmol/kg | 
9 | COc1cc2c(cc1OC)C(c1ccc(N)cc1)=NN=C(S)C2 | -0.308 |  | 6.3 µmol/kg | 6.76 | 3.3 µmol/kg | ED50 (Mus musculus [7]): 17.1 µmol/kg; ED50 (Mus musculus [8]): 38.5 µmol/kg; ED50 (Mus musculus [17]): 7.75 µmol/kg; ED50 (Mus musculus [4]): 46.1 µmol/kg; ED50 (Mus musculus [9]): 7.1 µmol/kg; TD50 [11]: 42.6 µmol/kg; ED50 (Mus musculus [12]): 3.24 µmol/kg; ED50 (Mus musculus [13]): 11.9 µmol/kg; ED50 (Mus musculus [14]): 3.22 µmol/kg; ED50 (Mus musculus [15]): 15.4 µmol/kg; ED50 (Mus musculus [16]): 6.9 µmol/kg
10 | CC1=NN=C(c2ccc(N)cc2)c2cc3c(cc2C1)OCO3 [GYKI-52466] | -0.308 |  |  |  |  | 

Second part, led by results:

Row | Rm [1] | Compound | TD50 (Mus musculus [2]) | ED50 (Mus musculus [3]) | selectivity ratio [5] | ED50 (Mus musculus [6]) | other results
11 | 0.092 | COc1cc2c(cc1OC)C(c1cccc([N+](=O)[O-])c1)=NN=C(S)C2 |  |  |  |  | 
12 | -0.421 | COc1cc2c(cc1OC)C(c1ccc(N)cc1)=NN(C)C(=O)C2 | 159 µmol/kg |  |  |  | 
13 | -0.113 | COc1cc2c(cc1OC)C(c1ccc([N+](=O)[O-])cc1)=NNC(=O)C2 |  |  |  |  | 
14 | 0.035 | COc1cc2c(cc1OC)C(c1ccc(Br)cc1)=NNC(=O)C2 | 226 µmol/kg |  |  |  | 
15 | 0.11 | COc1cc2c(cc1OC)C(c1ccc([N+](=O)[O-])cc1)=NN(C)C(=O)C2 |  |  |  |  | 
16 | -0.135 | COc1cc2c(cc1OC)C(c1cccc([N+](=O)[O-])c1)=NNC(=O)C2 |  |  |  |  | 
17 | -0.542 | COc1cc2c(cc1OC)C(c1cccc(N)c1)=NNC(=O)C2 | 51.5 µmol/kg |  |  |  | 
18 | -0.244 | COc1cc2c(cc1OC)C(c1ccccc1)=NNC(=O)C2 |  | 33.9 µmol/kg |  |  | 
19 | -0.63 | COc1cc2c(cc1OC)C(c1ccc(N)cc1)=NNC(=O)C2 |  |  |  |  | ED50 (Mus musculus [4]): 65.4 µmol/kg
20 | 0.012 | COc1cc2c(cc1OC)C(c1ccc(Cl)cc1)=NNC(=O)C2 | 240 µmol/kg |  |  |  | 
21 | 0.263 | COc1cc2c(cc1OC)C(c1ccc(Br)cc1)=NN(C)C(=O)C2 |  |  |  |  | 
22 | 0.333 | COc1cc2c(cc1OC)C(c1ccc([N+](=O)[O-])cc1)=NN(C)C(=S)C2 |  | 103 µmol/kg |  | 81.5 µmol/kg | 
23 | 0.122 | COc1cc2c(cc1OC)C(c1ccc([N+](=O)[O-])cc1)=NN=C(S)C2 | > 150 µmol/kg | 93.4 µmol/kg |  | 69.8 µmol/kg | 
